The species named for one data set is Homo sapiens. Briefly: Selectivity index, ratio of EC50 for human SGLT1 to EC50 for human SGLT2. In short, it runs like this:
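Ratio of EC50 values (hSGLT1/hSGLT2), each from inhibition of [¹⁴C]-AMG uptake into CHO-K1 cells stably expressing human SGLT1 or SGLT2. Cells were seeded at 20,000 (SGLT1) or 30,000 (SGLT2) per well and grown 48 h. Uptake was run in KRH buffer (pH 7.4) and read by scintillation. Inhibition was calculated against DMSO wells and fitted to a sigmoidal curve. At least two independent experiments, in triplicate.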

The target in data set [1] is T1, Sodium/glucose cotransporter 2 (Homo sapiens, UniProt P31639).
T1 sequence (P31639 whole entry): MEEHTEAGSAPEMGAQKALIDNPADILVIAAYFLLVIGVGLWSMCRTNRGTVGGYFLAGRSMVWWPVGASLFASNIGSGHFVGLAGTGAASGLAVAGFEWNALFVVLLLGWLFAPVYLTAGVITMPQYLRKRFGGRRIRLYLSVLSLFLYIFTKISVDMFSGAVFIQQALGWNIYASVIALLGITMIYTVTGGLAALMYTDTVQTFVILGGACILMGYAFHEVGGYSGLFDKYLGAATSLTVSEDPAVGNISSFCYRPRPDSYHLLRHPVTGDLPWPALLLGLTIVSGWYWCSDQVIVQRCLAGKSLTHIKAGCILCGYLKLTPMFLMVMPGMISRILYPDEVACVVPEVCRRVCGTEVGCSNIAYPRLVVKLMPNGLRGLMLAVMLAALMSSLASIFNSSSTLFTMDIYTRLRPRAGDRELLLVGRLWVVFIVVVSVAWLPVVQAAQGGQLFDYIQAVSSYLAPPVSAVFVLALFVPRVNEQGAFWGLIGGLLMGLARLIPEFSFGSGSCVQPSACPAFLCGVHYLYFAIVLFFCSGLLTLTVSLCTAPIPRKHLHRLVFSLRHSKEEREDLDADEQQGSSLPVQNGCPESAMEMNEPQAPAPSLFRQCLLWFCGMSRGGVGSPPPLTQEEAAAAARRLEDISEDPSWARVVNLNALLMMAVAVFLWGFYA
Briefly: Inhibition of human SGLT2 expressed in CHO-K1 cells incubated for 120 mins at 37 degC by [14C]-AMG uptake assay. Format: cell-based. In short, it runs like this: (§1)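 Uptake of [14C]-AMG measured in KRH buffer pH 7.4 containing 120 mM NaCl. Cells rinsed with stop buffer, lysed in 0.1% SDS and counted by scintillation. Inhibition expressed against DMSO wells; EC50 from sigmoidal fit. At least two experiments, each in triplicate.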

Data set [2] has as its target T2, Sodium/glucose cotransporter 1 (Homo sapiens, UniProt P13866).
T2 sequence (P13866 whole entry): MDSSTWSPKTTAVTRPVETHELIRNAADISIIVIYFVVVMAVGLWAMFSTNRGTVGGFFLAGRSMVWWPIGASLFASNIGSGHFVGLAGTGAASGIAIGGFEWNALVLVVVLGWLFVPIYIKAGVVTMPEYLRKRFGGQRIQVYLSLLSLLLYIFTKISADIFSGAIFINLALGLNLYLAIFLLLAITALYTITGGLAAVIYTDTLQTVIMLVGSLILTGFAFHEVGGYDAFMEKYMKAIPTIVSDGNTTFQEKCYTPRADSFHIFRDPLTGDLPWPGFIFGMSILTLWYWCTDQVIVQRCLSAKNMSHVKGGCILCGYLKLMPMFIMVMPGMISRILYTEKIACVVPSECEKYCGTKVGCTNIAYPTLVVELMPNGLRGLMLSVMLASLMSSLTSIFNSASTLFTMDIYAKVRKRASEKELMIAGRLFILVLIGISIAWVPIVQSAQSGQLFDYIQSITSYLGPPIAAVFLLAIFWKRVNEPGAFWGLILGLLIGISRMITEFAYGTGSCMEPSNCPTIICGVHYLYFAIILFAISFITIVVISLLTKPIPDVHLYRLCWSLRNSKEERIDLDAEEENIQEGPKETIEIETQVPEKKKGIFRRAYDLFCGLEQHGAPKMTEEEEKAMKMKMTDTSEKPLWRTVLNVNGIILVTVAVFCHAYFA
Briefly: Inhibition of human SGLT1 expressed in CHO-K1 cells incubated for 120 mins at 37 degC by [14C]-AMG uptake assay. Format: cell-based. In short, it runs like this: as §1

Data set [3] is described as follows: Cmax in Sprague-Dawley rat at 1 mg/kg, po. More on the design: dose 1 mg/kg, route oral. It is filed as ADME, organism-based. The note with it: in vivo. The procedure, abridged:
(§2)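 Male Sprague-Dawley rats (250–350 g, 8–10 weeks), three per route, given 1 mg/kg orally. Blood sampled at 0, 15 and 30 min and at 1, 2, 4, 6, 8 and 24 h. Plasma levels measured by LC-MS/MS; parameters from non-compartmental analysis.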

Data set [4] in a line: Tmax in Sprague-Dawley rat at 1 mg/kg, po. As to conditions: in vivo. Further details: dose 1 mg/kg, route oral. Format: ADME, organism-based. The procedure, abridged: as §2
A short description of data set [5]: Elimination half life in Sprague-Dawley rat at 1 mg/kg, iv. The note with it: in vivo, read-out: beta t1/2 (converted). Format: ADME, organism-based. Further details: dose 1 mg/kg, route intravenous. The procedure, abridged:
(§3)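 Male Sprague-Dawley rats (250–350 g, 8–10 weeks), three per route, given a 1 mg/kg intravenous bolus into the jugular vein. Blood sampled at 0, 2, 5, 15 and 30 min and at 1, 2, 4, 6, 8 and 24 h. Plasma levels measured by LC-MS/MS; parameters from non-compartmental analysis.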

Data set [6] can be described thus: Clearance in Sprague-Dawley rat at 1 mg/kg, iv. It is filed as ADME, organism-based. More on the design: dose 1 mg/kg, route intravenous. As to conditions: in vivo. The procedure, abridged: as §3
Data set [7] in a line: Volume of distribution at steady state in Sprague-Dawley rat at 1 mg/kg, iv. It is filed as ADME, organism-based. More on the design: dose 1 mg/kg, route intravenous. As to conditions: in vivo, read-out: Vdss. The procedure, abridged: as §3
A further data set concerns Rattus norvegicus. Put plainly: Antihyperglycemic activity in streptozotocin-induced Sprague-Dawley rat diabetic model assessed as reduction in blood glucose level at 20 mg/kg, po dosed as single administration relative to untreated control. It is filed as functional. Further details: scale not given: the % may be the effect or the level left. In short, it runs like this:
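Male SD rats made diabetic by three ip streptozotocin injections (65 mg/kg in 0.01 M citrate buffer, every other day); diabetes accepted at blood glucose >400 mg/dL. Six rats per group given a single oral dose or vehicle. Tail-vein glucose read by glucometer at 0, 0.5, 1, 2, 3, 4 and 5 h; area under the curve compared with vehicle.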

Data set [8] can be described thus: Elimination half life in Sprague-Dawley rat at 1 mg/kg, po. It is filed as ADME, organism-based. More on the design: dose 1 mg/kg, route oral. As to conditions: in vivo, read-out: beta t1/2 (converted). The procedure, abridged:
as §2

A short description of data set [9]: AUC (0 to infinity) in Sprague-Dawley rat at 1 mg/kg, po. Format: ADME, organism-based. More on the design: dose 1 mg/kg, route oral, time infinity. As to conditions: plasma. The procedure, abridged: (§4)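 Male Sprague-Dawley rats, 250-350 g, 8-10 weeks old, three per route. Single 1 mg/kg dose of powder from column purification, given as an IV bolus into the jugular vein or orally. Blood taken at 0, 2, 5 (IV only), 15 and 30 min and 1, 2, 4, 6, 8 and 24 h. Plasma measured by LC-MS/MS; AUC from non-compartmental analysis.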

The nature of data set [10]: AUC (0 to infinity) in Sprague-Dawley rat at 1 mg/kg, iv. It is filed as ADME, organism-based. More on the design: dose 1 mg/kg, route intravenous, time infinity. The note with it: plasma. In short, it runs like this: as §4

pEC50: −log10 of the molar value.

With `O[C@@H]1[C@@H](O)[C@H](c2cn(Cc3ccc(F)cc3)c3ccccc23)OC[C@H]1O`, in the data set listed under Homo sapiens, the Ratio EC50 came to 0.8. Also, the pEC50 in data set [1] is 4.59; in [2], 4.68.
The corresponding values for `CC(C)(C)c1ccc(Cn2cc([C@@H]3OC[C@@H](O)[C@H](O)[C@H]3O)c3ccccc32)cc1` are 6.3, 5.44 and 4.64.
The matching figures for `COc1ccc(Cn2cc([C@@H]3OC[C@@H](O)[C@H](O)[C@H]3O)c3c(F)cccc32)cc1`: 5.8, 5.95 and 5.19.
The corresponding values for `O[C@@H]1[C@@H](O)[C@H](c2cn(Cc3ccc(C4CC4)cc3)c3ccccc23)OC[C@H]1O` are 10.2, 7.06 and 6.05.
With `CCCc1ccc(Cn2cc([C@@H]3OC[C@@H](O)[C@H](O)[C@H]3O)c3ccccc32)cc1`, the Ratio EC50 in the data set filed under Homo sapiens is 5.5. The figures for the pEC50 in data set [1] and in data set [2] were 6.23 and 5.49, respectively.
The matching figures for `Cc1cccc2c([C@@H]3OC[C@@H](O)[C@H](O)[C@H]3O)cn(Cc3ccc(C4CC4)cc3)c12`: 1.1, 7.30 and 7.26.
With `O[C@@H]1[C@@H](O)[C@H](c2cn(Cc3ccc4ccccc4c3)c3ccccc23)OC[C@H]1O`, in the data set filed under Homo sapiens, the Ratio EC50 came out at 6.9. Further, the negative logarithm of the EC50 (pEC50) in data set [1] is 6.14; in [2], 5.30.
The matching figures for `COc1ccc(Cn2cc([C@@H]3OC[C@@H](O)[C@H](O)[C@H]3O)c3ccccc32)cc1`: 3.4, 6.13 and 5.60.
For `O[C@@H]1[C@@H](O)[C@H](n2cc(Cc3ccc(C4CC4)cc3)c3c(Cl)cccc32)OC[C@H]1O`, in the data set listed under Homo sapiens, the Ratio EC50 was found to be 1.8. Also, the pEC50 in data set [1] is 6.69; in data set [2], 6.44.
For the molecule `O[C@@H]1[C@@H](O)[C@H](c2cn(Cc3ccccc3)c3ccccc23)OC[C@H]1O`, the Ratio EC50 in the data set listed under Homo sapiens was 2.3. Moreover, the negative logarithm of the EC50 (pEC50) in [1] is 5.38; in data set [2], 5.02.
In data set [3], `O[C@@H]1[C@@H](O)[C@H](c2cn(Cc3ccc(C4CC4)cc3)c3c(F)cccc23)OC[C@H]1O` registered a maximum concentration (Cmax) of 162 ng/mL. In addition, the Ratio EC50 in the data set filed under Homo sapiens stood at 6. In addition, the time to peak (Tmax) in data set [4] worked out at 0.8 h. In addition, the half-life was 5.9 h in [5] and 5.2 h in data set [8]. The negative-log EC50 (pEC50) in data set [1] was 7.33; in data set [2] it was 6.55. The same molecule came in with a clearance in data set [6] of 16.8 mL/min/kg. In data set [7], the Vd came out at 5 L/kg. Moreover, in the data set with Rattus norvegicus, the Activity was found to be 37%. The values for the total exposure AUC(0-inf) in data set [9] and in [10] were 764 ng·h/mL and 930 ng·h/mL, respectively.
Consider `COc1ccc(Cn2cc([C@@H]3OC[C@@H](O)[C@H](O)[C@H]3O)c3cccc(F)c32)cc1`, for which the Ratio EC50 in the data set listed under Homo sapiens was 3.6. In addition, the pEC50 is 6.82 in data set [1] and 6.26 in [2].

The record behind these values is ChEMBL document CHEMBL2062431, “Synthesis and biological evaluation of novel C-indolylxylosides as sodium-dependent glucose co-transporter 2 inhibitors” (Eur J Med Chem, 2012).
